Screening results from PubChem BioAssay.
This excerpt belongs to a sample that is enriched for hits.
AP complement: alternative complement pathway inhibitors, primary screen, biochemical, ELISA, human serum, orthogonally pooled compounds; LPS-coated ELISA, C3 deposition; tested in compound mixtures; 0.08% of 62,000 active; inhibition, % at 5 µM; AID 1235, 2008;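 active means inhibition above 30% in each of the two pooled mixtures holding the compound, so the lower value exceeds 30%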
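Assay system: human serum alternative complement pathway, C3 deposition on LPS-coated wells; Dosing: 5 µM per compound in ten-compound mixtures; Detection: Anti-C3 ELISA, OD 450 nm; Buffer or medium: Mg2+-EGTA GVB++ buffer containing human serum at 1:15 dilution; Timing: 1 h at 37 °C; Replication: two different pools per compound.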
Calb biofilm kill: clotrimazole potentiators killing Candida biofilms, primary screen, with clotrimazole, Alamar Blue. C. albicans biofilm + clotrimazole. inhibition, % at 6 µM. 0.14% of 85,000 active. AID 834, 2007;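 active means inhibition above 20%; inactive means inhibition below 20%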;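 further: preformed 24 hr biofilms exposed to compound for 48 hr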
DAT uptake mod: changed hDAT dopamine uptake under cocaine IC80, either direction, primary screen, cocaine antagonist project, cell-based, LLC-PK1 hDAT, [14C]-dopamine uptake, MLSMR | Sodium-dependent dopamine transporter (Homo sapiens), Q01959 | LLC-PK1 hDAT cells, [14C]-dopamine uptake with cocaine IC80; actives deviate in either direction | B-score at 10 µM | 1.3% of 110,000 active | AID 449768, 2010;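 active means Z score or B-score, a plate-position-corrected score, falls beyond the plate's 99.7% confidence bounds, in either direction; inactive means both scores lie inside the 99.7% bounds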
D1 mod: D1 CRE-luciferase signal change, two-sided – cell-based, HEK293 D1, dopamine EC30, D1 allosteric modulator project, primary screen; D(1A) dopamine receptor (Homo sapiens), P21728; dopamine EC30 potentiation; actives deviate in either direction; B-score at 10 µM; 5.9% of 58,000 active;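 active means luminescence count or its row- and column-corrected plate score outside the 99.7% band of the plate's sample wells, on either side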
Target sequence (P21728 whole entry, looked up): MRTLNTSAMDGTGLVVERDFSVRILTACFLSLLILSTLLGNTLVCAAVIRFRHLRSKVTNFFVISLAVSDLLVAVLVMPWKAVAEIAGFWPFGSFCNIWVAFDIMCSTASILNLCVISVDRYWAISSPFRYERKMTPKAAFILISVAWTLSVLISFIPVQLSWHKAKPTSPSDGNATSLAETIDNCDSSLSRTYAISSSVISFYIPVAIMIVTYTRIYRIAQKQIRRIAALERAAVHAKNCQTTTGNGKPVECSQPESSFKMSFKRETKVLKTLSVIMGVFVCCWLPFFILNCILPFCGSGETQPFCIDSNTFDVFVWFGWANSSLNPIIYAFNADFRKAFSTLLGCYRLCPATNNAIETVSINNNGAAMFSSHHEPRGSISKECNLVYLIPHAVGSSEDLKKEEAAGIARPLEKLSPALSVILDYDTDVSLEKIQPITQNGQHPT
MMP13 inh: human MMP13 inhibitors, primary screen, biochemical, FRET peptide cleavage; MMP-13 fTHP FRET cleavage, Mca fluorescence; inhibition, % at 4 µM; 0.07% of 65,000 active;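 active means inhibition above the mean of compound-free control plate wells plus 3 SD, cut at about 14% in these data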
Hits are given with their value; 0 = inactive; - = not tested or not shown.

SMILES	AP complement	Calb biofilm kill	DAT uptake mod	D1 mod	MMP13 inh
COc1ccc(CCNC(=O)CSc2ccc(-c3ccccc3)nn2)cc1OC	-	-	2	-	-
Cc1ccc(-c2nc3cc(NC(=O)C(C)C)ccc3o2)cc1	0	0	0	-2.4	0
CCOC(=O)C(=O)Nc1ccc(F)cc1	-	0	0	-	-
O=P(COCCOCP(=O)(c1ccccc1)c1ccccc1)(c1ccccc1)c1ccccc1	-	0	0	-	-
OC(c1ccccc1)(c1ccc(F)cc1)C(c1ccccc1)N1CCOCC1 (stereo unspecified)	-	0	0	-	-
COC(=O)c1sc(NC(=O)c2cc3c(s2)CCCC3)nc1C	0	0	0	0	0
O=C(NCc1ccccc1)C1COc2ccccc2O1 (stereo unspecified)	-	0	0	-	-
CC(C)CC(=O)Nc1ccc2oc(-c3ccncc3)nc2c1	0	0	0	0	0
Cc1ccc(NC(=O)NCCCc2ccccc2)cc1	-	-	0	-	-
Cc1ccc(CNc2ccc3c(c2)OCO3)cc1	0	0	0	-5	0
COc1ccc(C(=O)c2ccccc2Cl)cc1	-	0	0	-	-
Clc1ccc(-n2ncc3c(N4CCCCCC4)ncnc32)cc1	0	0	0	-8.6	0
CCc1cccc2c(C#N)cn(CCOc3ccccc3OC)c12	0	0	0	0	0
Cc1csc(NC(=O)c2cc3c(s2)CCC3)n1	0	0	0	-5.59	0
C=CCn1cc(C(=O)NCc2ccco2)c(=O)c2cc(S(=O)(=O)N3CCCCCC3)ccc21	0	-	3.26	0	0
CCC(=O)Nc1ccc2oc(-c3cccc(C)c3)nc2c1	0	0	0	-3.4	0
CCCCN(C)C(=O)CSc1nc(NCc2ccc(OC)cc2)c2ccccc2n1	-	0	2.5	-	-
O=C(NC1CCN(C(=S)NCc2ccco2)CC1)NC12CC3CC(CC(C3)C1)C2	-	-	0	-	-
CCN(CC)S(=O)(=O)c1ccc(Cl)c(C(=O)NC)c1	0	0	0	-5.2	0
Cc1ccc(-c2nc3cc(NC(=O)C(C)C)ccc3o2)cc1C	0	0	0	-3	0
CCCCC(=O)Nc1nc(C)c(-c2csc(Nc3ccccc3OC)n2)s1	-	-	2.8	-	-
CC(C)n1c(SCCCc2ccccc2)nc2c1c(=O)[nH]c(=O)n2C	33.0	-	0	-	0
CCCCCn1c(SCCCC)nc2c1c(=O)[nH]c(=O)n2C	0	0	0	20	0
O=S(Cc1cc(Oc2ccccc2)nc(-c2ccccc2)n1)c1ccccc1 (stereo unspecified)	-	-	0	-	-
CSc1cc(-c2ccc(Cl)cc2)c(C(=O)N2CCCC2)s1	-	-	0	-	-
SMILES	AP complement	Calb biofilm kill	DAT uptake mod	D1 mod	MMP13 inh
O=c1/c(=C/c2ccccn2)sc2nc3ccccc3n12	0	0	-	-3.8	0
COc1cc(/C=N/NC(=O)CCc2c(C)n[nH]c2C)ccc1O	-	0	-9.4	-	-
COc1ccc(/C(N)=N/OC(=O)Cc2ccc(OC)c(OC)c2)cc1	-	-	0	-	-
COc1ccccc1NC(NC(=O)c1ccco1)C(=O)c1ccccc1 (stereo unspecified)	0	0	35	-	0
COc1ccc(/C=C2\SC(=S)N(NC(=O)c3csc4c3CCCC4)C2=O)cc1	-	0	0	-	-
CCN1C(=O)N[C@@H](c2ccco2)C(C(C)=O)=C1C	-	-	0	-	-
CCCCCCCCC(=O)Nc1cc(C)ccc1OC	-	-	-7.9	-	-
CCOc1ccc(NC(=O)N2CCC(n3c(=O)[nH]c4ccccc43)CC2)cc1	0	0	2.8	-	0
COc1ccc(-n2ncc3c(N4CCCCC4)ncnc32)cc1	0	0	0	-7.1	0
Clc1ccccc1Nc1c2c(nc3ncnn13)CCC2	0	0	0	0	0
O=C(NNS(=O)(=O)c1cc(Cl)cc(Cl)c1)c1sccc1-n1cccc1	-	-	0	-	-
Cc1nc2ccccc2c2nc3ccccc3n12	0	0	0	0	-
CCCCOc1ccc(-c2nnn(CC(=O)c3c[nH]c4ccccc34)n2)cc1	-	0	0	-	-
CN1CC=C2C(C#N)=C(N)C(C#N)(C#N)C(c3cccc(Cl)c3Cl)C2C1 (stereo unspecified)	0	0	0	-4.68	0
Cc1ccc(C)c(N2CCN(C(=O)Cn3c(=O)[nH]c4ccsc4c3=O)CC2)c1	-	0	0	-	-
O=c1cc2[nH]c3ccccc3c(=O)n2nc1-c1ccccc1	-	-	0	-	-
CN(C)Cc1c(O)ccc2occ(C(=O)c3ccccc3)c12	0	0	0	0	0
O=C(Cn1c(=O)c2c(ncn2Cc2ccccc2)n(Cc2ccccc2)c1=O)N1CCc2ccccc21	-	0	0	-	-
Cc1ccc(NC(=O)c2ccccc2N(C)S(C)(=O)=O)cc1C	-	0	0	-	-
COc1ccc(C(=O)Nc2cccc(C)c2)cc1	0	0	0	-3.5	0
Cc1ccc(Cn2c(Cc3ccccc3)nc3ccccc32)cc1	-	-	0	-	-
O=C(Cn1cc2c(n1)CCCC2)NCCCN1CCN(Cc2ccccc2)CC1	0	0	0	0	0
CCOc1ccc(OCc2ccc(C(=O)N3CCCC3)o2)cc1	0	0	0	0	0
O=C(Nc1cccnc1)Nc1ccccn1	0	-	0	0	0
O=C1CC2(CCCCCC2)Oc2ccc(Cl)cc21	-	-	0	-	-
SMILES	AP complement	Calb biofilm kill	DAT uptake mod	D1 mod	MMP13 inh
O=C(NC(=Nc1ccccc1)N1CCOCC1)Nc1ccccc1	0	0	0	0	16
Cc1nc2ccccc2c2oc(C(=O)NCC3COc4ccccc4O3)cc12 (stereo unspecified)	0	0	0	-3.52	0
CCN(CC)CCNC(=O)c1nn(-c2ccc(C)cc2)c(=O)c2c1c1ccccc1n2C	0	0	0	0	0
CCOC(=O)c1c(NC(=O)CCN2CCOCC2)sc2c1CC(C)(C)OC2	-	0	2.83	0	0
Cc1ccc(C2CC(=O)Nc3cc4c(cc32)OCO4)o1 (stereo unspecified)	-	0	0	-	-
C=CCn1c(SCc2nc(N)nc(N(C)C)n2)nnc1-c1cccnc1	0	0	-	-6	0
O=C(CC(c1ccccc1)c1ccccc1O)NCCN1CCOCC1 (stereo unspecified)	0	0	-7.8	0	0
O=C(CSc1nc2ccsc2c(=O)n1Cc1ccccc1)NCc1ccco1	0	0	0	-2.23	0
O=C(Cn1ncc2c(=O)oc3ccccc3c21)N1CCc2ccccc2C1	0	22.4	0	-	0
